Measured values from the array DNA melting data of Ke et al. (doi:10.1101/2024.01.08.574731).

Assays:
[1] = folding enthalpy; higher = less favourable; fluorescence melt of hairpins on a sequencing array, two-state fit; settings: sodium 0.088 M
How it was run: (§1)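 Melting temperature and folding enthalpy were derived from bootstrapped two-state fits. The fitted temperatures were raised by 9.35 °C to agree with UV melts, and four replicates were combined by inverse variance. The underlying data were Cy3 fluorescence images of library hairpins, with annealed Cy3 and quencher oligos, on a sequenced MiSeq flow cell in 50 mM Na-HEPES pH 8.0, 25 mM NaCl, taken in 2.5 °C steps up to 60 °C, normalised to pre-quench Cy3 and to control constructs.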

[2] = melting temperature; fluorescence melt of hairpins on a sequencing array, two-state fit, raised by 9.35 °C to match UV melts; settings: sodium 0.088 M
How it was run: as §1

Row | Sequence | folding enthalpy [1] [kcal/mol] | Tm [2] [°C]
1 | GCAGGCGAAAGCCCCTGC ((((((....)))..))) | -15.9 | 40.6
2 | GTGATAGGAAACTATCAC (((((((....))))))) | -42.8 | 56.1
3 | GAGGACGAAAGTCACTC ((((((....))).))) | -17.9 | 43.1
4 | TTTGCGAAAGCAAA (((((....))))) | -17.4 | 54.3
5 | GATCGTTACAACGATC ((((((....)))))) | -39 | 57.3
6 | GTCCTCCGAAAGGATGAC (((.(((....))).))) | -30.7 | 48.6
7 | GTTGCCGGAAACGGCGAC ((.((((....)))).)) | -20.1 | 64.1
8 | GACCTTGGAAACAGGGTC ((((.((....)).)))) | -31.5 | 47
9 | GATCTGACTACAGATC ((((((....)))))) | -36.9 | 49.5
10 | GATAGACGAAAGTCGATC (((.(((....))).))) | -25.9 | 51.2
11 | GATCCAAGCGTGGATC ((((((....)))))) | -35.7 | 50.6
12 | GTGTACGAAAGTACCAC ((((((....))).))) | -13.3 | 44.4
13 | GATCTAAGTTAGATC ((((((...)))))) | -29.9 | 37.3
14 | GCCTTGCGAAAGCCATGC ((.(.((....)).).)) | -3.66 | 27
15 | GAATGCGGAAACGCGTTC (((.(((....))).))) | -37.5 | 54.2
16 | GTCAAACGAAAGTTGGAC (((.(((....))).))) | -24.8 | 49.9
17 | CAAACCGAAAGGCTTG (((.((....)).))) | -27 | 38.4
18 | GTTGGGGGAAACTCCAAC (((((.(....).))))) | -41.2 | 50.4
19 | GATCCTTAAAAGGATC ((((((....)))))) | -41.7 | 49.7
20 | GCGACCCTTCGC ((((....)))) | -26.3 | 51.1
21 | GGCCGTGCGAAAGCAGCC (((..(((....)))))) | -16.3 | 46.6
22 | GATCGGGCATCCGATC ((((((....)))))) | -41.9 | 63.3
23 | GCCACCGAAAGGTACGGC ((((((....)))..))) | -24.9 | 49
24 | CAGGAGAAATCCTG (((((....))))) | -19.7 | 43.7

Row | Sequence | folding enthalpy [1] [kcal/mol] | Tm [2] [°C]
25 | GCGTCGGAACGC ((((....)))) | -16.8 | 52
26 | GGCGTAGGAAACTGCGTC (.((.((....)).)).) | -19.5 | 44.1
27 | GGTCAGCGAAAGCTAACC (((.(((....))).))) | -25.6 | 46.7
28 | GTAATGGGAAACCACTAC (((.(((....))).))) | -15.9 | 27.6
29 | GATCGTCGGTACGATC ((((((....)))))) | -27.3 | 53.8
30 | GATCTGAGGGCAGATC ((((((....)))))) | -33.4 | 47.7
31 | GTGTATGGAAACATATGC (..((((....))))..) | -24.1 | 30.7
32 | GGAGCTCGAAAGAGTCC (((.(((....)))))) | -17.8 | 48.2
33 | GCGTTAGGACGC ((((....)))) | -25.4 | 52.9
34 | GCTCGTGGAAACATGGGC ((.(.((....)).).)) | -17.1 | 42.9
35 | GCCCGGCGAAAGCAGCGC ((.(.((....)).).)) | -16.4 | 46.5
36 | GACTACGAAAGTAGTC ((((((....)))))) | -28.4 | 66.5
37 | GTAAACGGAAACGTTTGC (.(((((....))))).) | -26.1 | 48.5
38 | GCTTTGCGAAAGCAAGC (((.(((....)))))) | -15.2 | 53.2
39 | GACATTGGAAACGATGTC (((((.(....).))))) | -36.1 | 46.7
40 | GCTAAACGAAAGTTCAGC (((.(((....))).))) | -28.7 | 41.4
41 | GGACTCGAAAGAGAGTCC ((((((....)))..))) | -40.5 | 54.5
42 | GCGTAGCGAAAGCGAGGC ((.(.((....)).).)) | -7.75 | 46.6
43 | GATCGAAGGTCGATC ((((((...)))))) | -25.6 | 50.9
44 | GCTTAGCGAAAGCCTAGC (((..((....))..))) | -15.6 | 37.8
45 | GCTACGCGAAAGCCTGGC ((.(.((....)).).)) | -13.4 | 34.4
46 | GCGTCGCGAAAGCGCGGC ((..(((....)))..)) | -12.6 | 61.1
47 | GATGCAGCGAAAGCTATC (((..(((....)))))) | -9.06 | 24.7
48 | GAATGCGAAAGCACATTC ((((((....)))..))) | -13.2 | 31.3

Row | Sequence | folding enthalpy [1] [kcal/mol] | Tm [2] [°C]
49 | GTGGATACGAAAGTACAC (((..(((....)))))) | -13.5 | 36.8
50 | GCGAGGCGAAAGCGGCGC (((..((....))..))) | -38.1 | 66.8
51 | GATGGCCGAAAGGCGATC (((.(((....))).))) | -23.9 | 52.8
52 | GAGTTCGGAAACGAGCTC (((.(((....))).))) | -31.3 | 51.7
53 | GTTGCCGAAAGGCAAAC ((((((....))).))) | -11.6 | 58
54 | GGTATTCGAAAGAAAACC (((.(((....))).))) | -32.8 | 39.3
55 | GCGGAGCGAAAGCCGCGC (((..((....))..))) | -21.1 | 66.1
56 | GGGTTGGGAAACCAGCCC (((.(((....))).))) | -46.6 | 56
57 | GTTGCACGAAAGTGAAAC (((.(((....))).))) | -31.5 | 51.8
58 | GCAGCCGGAAACGGTTGC (((.(((....))).))) | -50.1 | 64.8
59 | GCCATTTCGAAAGAAGGC (((..(((....)))))) | -25.1 | 33.1
60 | GGGTTCGAAAGAAGACCC ((((((....)))..))) | -21.2 | 41.8
61 | GATACCGAAAGGTGATC ((((((....))).))) | -15.7 | 38.1
62 | GAGTCTCCGAAAGGACTC (((..(((....)))))) | -21.8 | 39
63 | GATCCGTTCACGGATC ((((((....)))))) | -51 | 67.4
64 | GGCCTATCGAAAGATGCC (((..(((....)))))) | -22.8 | 36.1
65 | GTTGCCGGAAACAGCAAC (((((.(....).))))) | -27.4 | 46.9
66 | GACGCGGGAAACCACGTC ((((.((....)).)))) | -40.9 | 52.1
67 | GTTTCGGGAAACCGGAAC (((.(((....))).))) | -35.2 | 49.6
68 | GCCCTGCGAAAGCCGAGC ((.(.((....)).).)) | -11 | 34.5
69 | GCAGTCGAAAGACTTTGC ((((((....)))..))) | -17.7 | 35.7
70 | GCGTGCGAAAGCAGTCGC ((((((....)))..))) | -20.1 | 53
71 | GCGTATAGACGC ((((....)))) | -24.6 | 50.3
72 | GCCAGGCGAAAGCAAGGC (((..((....))..))) | -26.5 | 60.6

Row | Sequence | folding enthalpy [1] [kcal/mol] | Tm [2] [°C]
73 | GTCTCCGAAAGGAAGAC ((((((....))).))) | -27.2 | 52.1
74 | GCGTTACCGAAAGGTCGC (((..(((....)))))) | -25.3 | 51.1
75 | GGAATCGAAAGATTCTCC ((((((....)))..))) | -13.5 | 44.4
76 | GCTATGCGAAAGCGAAGC (((..((....))..))) | -16.4 | 44.2
77 | GGCAACCGAAAGGTCGCC (((.(((....))).))) | -37.3 | 58.9
78 | GAATGGCGAAAGCCTTTC (((.(((....))).))) | -21 | 47.2
79 | GCGTAGAGACGC ((((....)))) | -13.3 | 49.1
80 | GCGATACATCGC ((((....)))) | -27.5 | 55.7
81 | GCGGCAACCCGC ((((....)))) | -24.7 | 51.9
82 | GGCGTCGGAAACAACGCC (((((.(....).))))) | -40.6 | 55.2
83 | GTTTACCCGAAAGGGAAC (((..(((....)))))) | -9.41 | 26.8
84 | GCTTTGGAAACAAAGC ((((((....)))))) | -38.1 | 57.4
85 | GCGTAGCGAAAGCTCAGC ((..(((....)))..)) | -10.8 | 46
86 | CGCCCGGAAACGGCAGCG ((((((....)))..))) | -30.7 | 48.7
87 | GATCTAAGCATAGATC ((((((....)))))) | -32.2 | 40.3
88 | GGTGACCGAAAGGTTACC (((.(((....))).))) | -40 | 60.5
89 | GGCATCGAAAGATGGGCC ((((((....)))..))) | -19.2 | 46.8
90 | GGAACTCGAAAGAGTCC (((.(((....)))))) | -19.5 | 49.2
91 | GGGGCTCCGAAAGGACCC (((..(((....)))))) | -35.3 | 56.9
92 | GAGCTCGGAAACGGGTTC ((.(.((....)).).)) | -14.2 | 42.3
93 | GTACGTGAAAACGTAC ((((((....)))))) | -37 | 59.5
